Reference: ChEMBL document CHEMBL5674869, “The Histone Methyltransferase Inhibitor A-366 Uncovers a Role for G9a/GLP in the Epigenetics of Leukemia” (PLoS One, 2015)
Calls of active or inactive are those of the source. The rule behind the calls is not given here.

Columns and labels:
MV4-11 [1] = experiment: Induction of cell cycle arrest in human MV4-11 cells assessed as increase in subG0/G1 cells after 14 days by propidium iodide staining based flow cytometry; type: functional; details: time 14.0 day
Procedure, shortened: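 MV4;11 cells treated 14 days with compound over a concentration range. They were then washed in cold PBS and stained 20 min with 50 μg/ml propidium iodide, 0.1 mg/ml RNase A, 0.1% BSA and 0.1% Triton X-100. Cell-cycle DNA content, including sub-G1/G0 fraction, measured by flow cytometry on BD LSR-II.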

[2] = target: T1, Histone-lysine N-methyltransferase EHMT2 (Homo sapiens) (UniProt Q96KQ7); experiment: Inhibition of G9a in human MV4-11 cells assessed as increase in cell differentiation marker CD11b for 14 days by flow cytometry; details: time 14.0 day
T1 sequence (whole entry): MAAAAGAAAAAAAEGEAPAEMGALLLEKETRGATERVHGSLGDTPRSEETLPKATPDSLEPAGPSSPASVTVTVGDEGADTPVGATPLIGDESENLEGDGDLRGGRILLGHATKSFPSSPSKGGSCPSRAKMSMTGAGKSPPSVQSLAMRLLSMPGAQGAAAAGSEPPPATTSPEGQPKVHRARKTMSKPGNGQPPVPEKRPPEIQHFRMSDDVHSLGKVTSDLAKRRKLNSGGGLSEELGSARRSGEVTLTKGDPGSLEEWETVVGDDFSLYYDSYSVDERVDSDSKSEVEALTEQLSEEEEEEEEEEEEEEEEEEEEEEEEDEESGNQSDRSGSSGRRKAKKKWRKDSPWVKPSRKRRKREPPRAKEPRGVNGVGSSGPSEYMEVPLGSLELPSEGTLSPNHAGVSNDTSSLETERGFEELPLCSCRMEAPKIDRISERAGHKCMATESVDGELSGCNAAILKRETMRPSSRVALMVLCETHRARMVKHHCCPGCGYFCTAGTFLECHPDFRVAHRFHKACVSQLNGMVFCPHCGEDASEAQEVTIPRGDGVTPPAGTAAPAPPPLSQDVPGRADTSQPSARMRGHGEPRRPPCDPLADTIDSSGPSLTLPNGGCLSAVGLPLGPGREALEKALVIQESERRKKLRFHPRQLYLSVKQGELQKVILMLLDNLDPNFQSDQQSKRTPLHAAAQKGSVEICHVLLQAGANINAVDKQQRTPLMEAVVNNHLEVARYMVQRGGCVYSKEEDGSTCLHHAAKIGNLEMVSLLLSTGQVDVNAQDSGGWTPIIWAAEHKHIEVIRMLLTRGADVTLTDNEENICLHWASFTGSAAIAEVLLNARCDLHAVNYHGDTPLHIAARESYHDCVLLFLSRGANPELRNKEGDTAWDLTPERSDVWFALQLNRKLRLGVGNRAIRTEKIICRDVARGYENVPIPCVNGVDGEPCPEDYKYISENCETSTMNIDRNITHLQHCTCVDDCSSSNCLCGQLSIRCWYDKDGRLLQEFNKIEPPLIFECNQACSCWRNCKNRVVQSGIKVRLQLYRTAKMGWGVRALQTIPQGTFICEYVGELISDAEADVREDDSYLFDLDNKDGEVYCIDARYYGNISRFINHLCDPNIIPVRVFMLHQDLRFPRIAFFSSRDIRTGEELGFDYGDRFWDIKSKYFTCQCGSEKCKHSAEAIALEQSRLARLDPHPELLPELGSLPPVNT

[3] = target: T1, Histone-lysine N-methyltransferase EHMT2 (Homo sapiens); experiment: Inhibition of G9a in human PC-3 cells assessed as effect on H3k27me3 levels at 0.3 to 3 uM after 72 hrs by Western blot analysis; type: cell-based; details: dose 0.3-3 µM
Procedure, shortened: (§1)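 PC-3 prostate cells incubated with DMSO, 0.3 or 3 μM compound for 72 h. Lysates probed by western blot with antibodies to H3K9me2, H3K4me2, H3K4me3, H3K9me3, H4K20me1, H4K20me3, H3K36me2 and H3K27me3.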

MV4-11 [4] = experiment: Inhibition of cell viability in human MV4-11 cells after 14 days by trypan blue exclusion assay; type: functional, cell-based; details: time 14.0 day
Procedure, shortened: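 MV4;11 cells treated 14 days with compound over a concentration range. Viability scored by trypan blue exclusion; parallel proliferation read by CellTiter-Glo.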

[5] = Drug level in SCID/beige mouse muscle xenografted with human MV4-11 cells at 30 mg/kg/day via osmotic-mini pump; type: ADME, organism-based, Muscle tissue; details: in vivo
Procedure, shortened: (§2)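 Tumor-bearing SCID-beige female mice (6–8 wk) with subcutaneous flank MV4;11 xenografts (5 x 10^6 cells in 50% Matrigel, grown to ~200 mm3). Compound given by osmotic mini-pump at 30 mg/kg/day in 98% PEG-400/2% Tween-80. Separate PK/PD arm sacrificed after 2, 7 and 14 days of treatment; plasma and tissues collected and analyzed for drug levels.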

HT-1080 [6] = experiment: Antiproliferative activity against human HT-1080 cells upto 10 uM after 5 days by Cell-Titer-Glo assay; type: functional, cell-based; details: time 5.0 day
Procedure, shortened: (§3)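 ATCC tumor lines were grown in their recommended media with 10% FBS and STR-authenticated. Cells were exposed to compound for the stated number of days. Viable cells were read by CellTiter-Glo endpoint. Inhibition was the ratio of treated to untreated wells, with cell-free wells set as 100% inhibition. The EC50 was taken from the dose response.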

Mus musculus = experiment: Decrease in H3K9me2 level in SCID/beige mouse tumor xenografted with human MV4-11 cells at 30 mg/kg/day via osmotic-mini pump for 14 days by alphaLisa assay; type: functional, organism-based; details: Neoplasm, time 14.0 day
Procedure, shortened: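 Female SCID-beige mice, 6–8 weeks old, received 5 x 10^6 MV4;11 cells in 50% Matrigel subcutaneously in the flank. At about 200 mm3, compound was given at 30 mg/kg/day by osmotic mini-pump in 98% PEG-400/2% Tween-80. In the PK/PD arm, tumors were harvested at the stated day and H3K9me2 was measured by AlphaLISA relative to vehicle.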

[7] = target: T1, Histone-lysine N-methyltransferase EHMT2 (Homo sapiens); experiment: Inhibition of G9a in human PC-3 cells assessed as effect on H3k9me3 levels at 0.3 to 3 uM after 72 hrs by Western blot analysis; type: cell-based; details: dose 0.3-3 µM; procedure, shortened: as §1
[8] = target: T1, Histone-lysine N-methyltransferase EHMT2 (Homo sapiens); experiment: Inhibition of G9a in human HL-60 cells assessed as increase in cell differentiation marker CD11b for 14 days by flow cytometry; details: time 14.0 day
[9] = Drug level in SCID/beige mouse liver xenografted with human MV4-11 cells at 30 mg/kg/day via osmotic-mini pump; type: ADME, organism-based; details: in vivo; procedure, shortened: as §2
HT-1080 [10] = experiment: Antiproliferative activity against human HT-1080 cells after 2 days by Cell-Titer-Glo assay; type: functional, cell-based; details: HT-1080, 48 h; procedure, shortened: as §3
HT-1080 [11] = experiment: Antiproliferative activity against human HT-1080 cells after 5 days by Cell-Titer-Glo assay; type: functional, cell-based; details: HT-1080, 120 h; procedure, shortened: as §3
MCF7 = experiment: Antiproliferative activity against human MCF7 cells assessed as inhibition of colony formation at 10 uM after 14 days by crystal violet staining based clonogenic assay; type: functional, cell-based; details: time 14.0 day
Procedure, shortened: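 Clonogenic assay: 500 live cells per well were seeded into six-well plates in drug-free medium. Compound diluted in culture medium was added 24 h later. Cells were cultured at 37°C, then fixed and stained with 0.2% crystal violet. Colonies were counted on an automated colony counter.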

| inhibition [2] | inhibition [3] | Drug uptake [5] | inhibition [7] | inhibition [8] | Drug uptake [9] | EC50 (HT-1080 [10]) [nM] | EC50 (HT-1080 [11]) [nM] | SMILES | Activity (MV4-11 [1]) | inhibition (MV4-11 [4]) | Activity (HT-1080 [6]) | inhibition (Mus musculus) | Activity (MCF7) |
| --- | --- | --- | --- | --- | --- | --- | --- | --- | --- | --- | --- | --- | --- |
| Active | inactive | Active | inactive | Active | Active |  |  | COc1cc2c(cc1OCCCN1CCCC1)N=C(N)C21CCC1 | Active | Active | inactive | Active |  |
|  |  |  |  |  |  | 1400 | 500 | COc1cc2c(NC3CCN(C(C)C)CC3)nc(C3CCCCC3)nc2cc1OCCCN1CCCC1 |  |  |  |  | Active |
